Experimental data taken from article PMC10076185 (Experimental eye research, 2023).

Assays:
Experiment in all cases: SPR, protein immobilised by amine coupling, OneStep injection
Type in all cases: binding
GSTP1 = GSTP1 (Homo sapiens, UniProt P09211)
In short: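 Human GSTP1 was expressed in E. coli and purified in-house, then amine-coupled to a carboxyl chip with an unmodified reference surface. Test compound in 100% DMSO was diluted to 1–100 µM in running buffer (10 mM PBS, 0.1% polyvinylpyrrolidone, 5% DMSO, pH 7.4) and injected as a Taylor-dispersion gradient, three times per concentration, at 25 °C. Sensorgrams were double-referenced with buffer blanks, and equilibrium binding constants were fitted.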

Apo-AI = Apo-AI (Homo sapiens, UniProt P02647)
Human IRBP = Human IRBP (Homo sapiens, UniProt P10745)
Apo-AII = Apo-AII (Homo sapiens, UniProt P02652)
In short: (§1)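 Recombinant human proteins from commercial sources were amine-coupled to a carboxyl sensor chip beside an unmodified reference surface. Test compound in 100% DMSO was diluted to 1–100 µM in running buffer (10 mM PBS, 0.1% polyvinylpyrrolidone, 5% DMSO, pH 7.4) and given as a Taylor-dispersion gradient, three injections each, at 25 °C and 10 Hz. Sensorgrams were zeroed and double-referenced against buffer blanks, and equilibrium constants were fitted.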

Apo-D = Apo-D (Homo sapiens, UniProt P05090)
In short: as §1

Apo-E = Apo-E (Homo sapiens, UniProt P02649)
In short: as §1

Apo-M = Apo-M (Homo sapiens, UniProt O95445)
In short: as §1

Apo-AII, sequence (P02652 24-100): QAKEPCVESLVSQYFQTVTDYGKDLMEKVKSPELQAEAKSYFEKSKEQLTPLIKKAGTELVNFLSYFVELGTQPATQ
Human IRBP, sequence (P10745 18-1247): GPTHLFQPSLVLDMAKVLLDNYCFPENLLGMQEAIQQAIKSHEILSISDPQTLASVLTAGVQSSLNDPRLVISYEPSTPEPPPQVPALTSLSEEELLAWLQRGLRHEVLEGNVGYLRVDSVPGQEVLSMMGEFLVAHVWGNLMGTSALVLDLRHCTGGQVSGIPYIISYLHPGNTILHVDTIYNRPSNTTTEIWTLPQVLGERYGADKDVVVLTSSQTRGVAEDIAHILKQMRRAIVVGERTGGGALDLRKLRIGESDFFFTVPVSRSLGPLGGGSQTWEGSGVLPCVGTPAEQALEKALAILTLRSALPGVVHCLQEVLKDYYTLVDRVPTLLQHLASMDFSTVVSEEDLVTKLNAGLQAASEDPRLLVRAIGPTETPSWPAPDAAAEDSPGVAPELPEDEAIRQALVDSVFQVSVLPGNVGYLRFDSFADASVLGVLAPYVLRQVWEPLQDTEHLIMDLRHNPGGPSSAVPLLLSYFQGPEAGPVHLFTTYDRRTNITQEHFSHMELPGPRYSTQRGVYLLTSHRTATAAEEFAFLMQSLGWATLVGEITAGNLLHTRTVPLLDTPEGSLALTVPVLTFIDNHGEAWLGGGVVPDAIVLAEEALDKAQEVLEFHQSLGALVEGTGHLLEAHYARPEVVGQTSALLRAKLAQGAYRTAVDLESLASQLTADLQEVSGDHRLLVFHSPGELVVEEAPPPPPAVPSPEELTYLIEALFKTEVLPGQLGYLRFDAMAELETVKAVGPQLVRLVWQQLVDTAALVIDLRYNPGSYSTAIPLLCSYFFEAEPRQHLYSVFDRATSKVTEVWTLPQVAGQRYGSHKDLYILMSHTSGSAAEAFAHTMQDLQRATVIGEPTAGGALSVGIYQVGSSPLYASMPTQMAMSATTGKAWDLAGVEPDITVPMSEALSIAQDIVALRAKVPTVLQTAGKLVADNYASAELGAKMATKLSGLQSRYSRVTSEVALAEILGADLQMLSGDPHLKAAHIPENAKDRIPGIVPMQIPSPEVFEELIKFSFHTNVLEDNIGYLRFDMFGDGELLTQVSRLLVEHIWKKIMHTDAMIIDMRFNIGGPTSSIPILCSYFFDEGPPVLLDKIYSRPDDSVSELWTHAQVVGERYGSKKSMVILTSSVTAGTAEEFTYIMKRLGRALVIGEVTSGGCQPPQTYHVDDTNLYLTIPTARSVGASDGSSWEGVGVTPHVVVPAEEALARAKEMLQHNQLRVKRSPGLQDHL
Apo-D, sequence (P05090 21-189): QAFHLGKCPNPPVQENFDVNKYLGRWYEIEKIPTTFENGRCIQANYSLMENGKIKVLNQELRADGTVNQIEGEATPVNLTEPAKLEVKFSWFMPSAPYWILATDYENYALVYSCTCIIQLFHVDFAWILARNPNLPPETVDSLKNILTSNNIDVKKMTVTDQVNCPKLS
Apo-AI, sequence (P02647 25-267): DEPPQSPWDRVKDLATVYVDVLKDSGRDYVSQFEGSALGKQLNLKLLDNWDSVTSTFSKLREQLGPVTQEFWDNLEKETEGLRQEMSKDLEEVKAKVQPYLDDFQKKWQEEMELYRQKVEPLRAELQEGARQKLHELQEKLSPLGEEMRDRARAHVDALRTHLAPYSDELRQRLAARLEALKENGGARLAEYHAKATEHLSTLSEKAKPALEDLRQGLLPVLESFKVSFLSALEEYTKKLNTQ
GSTP1, sequence (P09211 2-210): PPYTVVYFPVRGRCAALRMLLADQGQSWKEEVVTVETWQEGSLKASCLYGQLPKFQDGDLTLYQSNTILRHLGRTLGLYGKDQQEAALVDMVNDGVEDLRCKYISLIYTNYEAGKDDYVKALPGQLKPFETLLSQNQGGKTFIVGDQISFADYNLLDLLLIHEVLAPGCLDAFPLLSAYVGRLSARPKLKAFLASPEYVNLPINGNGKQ
Apo-E, sequence (P02649 19-317): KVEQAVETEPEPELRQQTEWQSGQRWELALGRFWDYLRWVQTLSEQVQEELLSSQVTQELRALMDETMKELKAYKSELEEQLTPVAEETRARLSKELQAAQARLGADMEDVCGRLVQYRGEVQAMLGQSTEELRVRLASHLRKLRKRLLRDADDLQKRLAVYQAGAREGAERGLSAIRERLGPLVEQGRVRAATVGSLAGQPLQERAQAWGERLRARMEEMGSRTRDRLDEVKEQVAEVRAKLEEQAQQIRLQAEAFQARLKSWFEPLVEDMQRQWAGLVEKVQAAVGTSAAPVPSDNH
Apo-M, sequence (O95445 whole entry): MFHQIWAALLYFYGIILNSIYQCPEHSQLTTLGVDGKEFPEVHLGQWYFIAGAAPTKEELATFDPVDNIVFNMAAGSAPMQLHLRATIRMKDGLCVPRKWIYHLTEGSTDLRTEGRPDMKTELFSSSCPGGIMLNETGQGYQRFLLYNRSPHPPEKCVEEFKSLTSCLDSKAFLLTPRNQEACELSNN

SMILES	Kd (GSTP1) [µM]	Kd (Apo-AI) [µM]	Kd (Human IRBP) [µM]	Kd (Apo-AII) [µM]	Kd (Apo-D) [µM]	Kd (Apo-E) [µM]	Kd (Apo-M) [µM]
CC1=C(/C=C/C(C)=C/C=C/C(C)=C/C=C/C=C(C)/C=C/C=C(C)/C=C/C2=C(C)C[C@@H](O)CC2(C)C)C(C)(C)C[C@H](O)C1 [Zeaxanthin]	0.053 ± 0.01	5.62	1.64 ± 0.5	1.84 ± 0.09	68.2	9.25	81 ± 9
CC1=C(/C=C/C(C)=C/C=C/C(C)=C/C=C/C=C(C)/C=C/C=C(C)/C=C/C2=C(C)C(=O)[C@@H](O)CC2(C)C)C(C)(C)C[C@H](O)C1=O [Astaxanthin]	0.15 ± 0.02		1.64 ± 0.06				
CC1=C[C@H](O)CC(C)(C)[C@H]1/C=C/C(C)=C/C=C/C(C)=C/C=C/C=C(C)/C=C/C=C(C)/C=C/C1=C(C)C[C@@H](O)CC1(C)C [Lutein]		12.1	1.06 ± 0.2	6.1 ± 0.3	84 ± 1	21 ± 1	35 ± 1

Further molecules by falling Kd (Human IRBP), results first:

Kd (GSTP1) [µM]	Kd (Apo-AI) [µM]	Kd (Human IRBP) [µM]	Kd (Apo-AII) [µM]	Kd (Apo-D) [µM]	Kd (Apo-E) [µM]	Kd (Apo-M) [µM]	SMILES
0.055 ± 0.03	7.9 ± 0.2	1.85 ± 0.3	1.6 ± 0.7	45.6	6.22	35.4 ± 0.8	CC1=C(/C=C/C(C)=C/C=C/C(C)=C/C=C/C=C(C)/C=C/C=C(C)/C=C/C2=C(C)C[C@H](O)CC2(C)C)C(C)(C)C[C@H](O)C1 [meso-Zeaxanthin]
	0.33 ± 0.03	0.92 ± 0.1		0.01	0.4 ± 0.06	0.05	CC1=C(/C=C/C(C)=C/C=C/C(C)=C/C=C/C=C(C)/C=C/C=C(C)/C=C/C2=C(C)CCCC2(C)C)C(C)(C)CCC1 [β-Carotene]
